In ChEMBL document CHEMBL4325893, “Synthesis and antibacterial profiles of targeted triclosan derivatives” (2019):
In brackets after ≈: the same amount, converted by molar mass.

Key:
Staphylococcus aureus [1] = test: Antibacterial activity against Staphylococcus aureus ATCC 6538 after 18 hrs; assay type: functional; details: ATCC 6538, 18 h
Outline: (§1)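 Broth microdilution in Nutrient Broth No. 2; stocks in ethanol diluted to 0.01–128 µg/ml (triclosan) or 0.25–256 µg/ml (glycosides). Overnight 37 °C NB2 cultures diluted 1 in 10^4 in saline and added to the dilutions. Incubation at 37 °C with agitation, OD read every 15 min; MIC is the lowest concentration preventing any OD rise after 18 h.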

Staphylococcus aureus [2] = test: Antibacterial activity against Staphylococcus aureus ATCC 6538P after 18 hrs; assay type: functional; outline: as §1
Staphylococcus aureus [3] = test: Antibacterial activity against Staphylococcus aureus ATCC 9144 after 18 hrs; assay type: functional; details: ATCC 9144, 18 h; outline: as §1
Staphylococcus aureus [4] = test: Antibacterial activity against Staphylococcus aureus ATCC 25923 after 18 hrs; assay type: functional; details: ATCC 25923, 18 h; outline: as §1
Staphylococcus aureus [5] = test: Antibacterial activity against Staphylococcus aureus ATCC 29213 after 18 hrs; assay type: functional; details: ATCC 29213, 18 h; outline: as §1
Staphylococcus aureus [6] = test: Antibacterial activity against Staphylococcus aureus NCTC 13758 after 18 hrs; assay type: functional; details: NCTC 13758, 18 h; outline: as §1
Staphylococcus aureus [7] = test: Antibacterial activity against Staphylococcus aureus OCC 104 after 18 hrs; assay type: functional; details: OCC 104, 18 h; outline: as §1
Staphylococcus aureus [8] = test: Antibacterial activity against Staphylococcus aureus OCC 106 after 18 hrs; assay type: functional; details: OCC 106, 18 h; outline: as §1
[9] = test system: Staphylococcus epidermidis; test: Antibacterial activity against Staphylococcus epidermidis 155 after 18 hrs; assay type: functional; details: Staphylococcus epidermidis, 155, 18 h; outline: as §1
[10] = test system: Staphylococcus epidermidis; test: Antibacterial activity against Staphylococcus epidermidis ATCC 12228 after 18 hrs; assay type: functional; details: ATCC 12228, 18 h; outline: as §1
[11] = test system: Staphylococcus epidermidis; test: Antibacterial activity against Staphylococcus epidermidis ATCC 14990 after 18 hrs; assay type: functional; details: ATCC 14990, 18 h; outline: as §1
[12] = test system: Staphylococcus haemolyticus; test: Antibacterial activity against Staphylococcus haemolyticus OCC 2223 after 18 hrs; assay type: functional; details: OCC 2223, 18 h
Outline: (§2)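 Broth microdilution in Nutrient Broth No. 2. Ethanol stocks were diluted in broth to 0.01–128 µg/ml for triclosan and 0.25–256 µg/ml for glycosides. Overnight 37°C NB2 cultures were diluted 1 in 10^4 in saline and added to the wells. Plates were incubated at 37°C with OD read every 15 min after agitation. MIC was the lowest concentration giving no OD increase at 18 h.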

[13] = test system: Staphylococcus saprophyticus; test: Antibacterial activity against Staphylococcus saprophyticus ATCC 15305 after 18 hrs; assay type: functional; details: ATCC 15305, 18 h; outline: as §2
Streptococcus agalactiae = test: Antibacterial activity against Streptococcus agalactiae OCC 182 after 18 hrs; assay type: functional; details: OCC 182, 18 h; outline: as §2
Streptococcus pneumoniae [14] = test: Antibacterial activity against Streptococcus pneumoniae 6305 after 18 hrs; assay type: functional; details: Streptococcus pneumoniae, 6305, 18 h; outline: as §2
Streptococcus pneumoniae [15] = test: Antibacterial activity against Streptococcus pneumoniae ATCC 49619 after 18 hrs; assay type: functional; details: ATCC 49619, 18 h; outline: as §2
Streptococcus pyogenes = test: Antibacterial activity against Streptococcus pyogenes ATCC 19615 after 18 hrs; assay type: functional; details: ATCC 19615, 18 h; outline: as §2
Streptococcus viridans = test: Antibacterial activity against Streptococcus viridans OCC 234 after 18 hrs; assay type: functional; details: OCC 234, 18 h; outline: as §2
[16] = test system: Salmonella enterica subsp. enterica serovar Abony; test: Antibacterial activity against Salmonella enterica subspecies enterica serotype Abony NCTC 6017 after 18 hrs; assay type: functional; details: NCTC 6017, 18 h; outline: as §1
[17] = Antibacterial activity against Salmonella enterica subspecies enterica serotype Arizonae OCC 706 after 18 hrs; assay type: functional, Salmonella enterica subsp. enterica serovar Arizonae; details: OCC 706, 18 h; outline: as §1
[18] = Antibacterial activity against Salmonella enterica subspecies enterica serotype Dublin OCC 627 after 18 hrs; assay type: functional, Salmonella enterica subsp. enterica serovar Dublin; details: OCC 627, 18 h; outline: as §1
Salmonella enteritidis = test: Antibacterial activity against Salmonella enterica subspecies enterica serotype Enteritidis 13076 after 18 hrs; assay type: functional, Salmonella enterica subsp. enterica serovar Enteritidis; details: Salmonella enterica, 13076, 18 h; outline: as §1
[19] = Antibacterial activity against Salmonella enterica subspecies enterica serotype Indiana OCC 597 after 18 hrs; assay type: functional, Salmonella enterica subsp. enterica serovar Indiana; details: OCC 597, 18 h; outline: as §1
[20] = Antibacterial activity against Salmonella enterica subspecies enterica serotype Infantis OCC 2133 after 18 hrs; assay type: functional, Salmonella enterica subsp. enterica serovar Infantis; details: OCC 2133, 18 h; outline: as §1
[21] = Antibacterial activity against Salmonella enterica subspecies enterica serotype Nottingham NCTC 7832 after 18 hrs; assay type: functional, Salmonella enterica subsp. enterica serovar Nottingham; details: NCTC 7832, 18 h; outline: as §1
[22] = Antibacterial activity against Salmonella enterica subspecies enterica serotype Poona NCTC 4840 after 18 hrs; assay type: functional, Salmonella enterica subsp. enterica serovar Poona; details: NCTC 4840, 18 h; outline: as §1
[23] = Antibacterial activity against Salmonella enterica subspecies enterica serotype Pullorum OCC 273 after 18 hrs; assay type: functional, Salmonella enterica subsp. enterica serovar Pullorum; details: OCC 273, 18 h; outline: as §1
Salmonella typhimurium = test: Antibacterial activity against Salmonella enterica subspecies enterica serotype typhimurium ATCC 14028 after 18 hrs; assay type: functional, Salmonella enterica subsp. enterica serovar Typhimurium; details: ATCC 14028, 18 h; outline: as §1
[24] = Antibacterial activity against Salmonella enterica subspecies enterica serotype Virchow NCTC 5742 after 18 hrs; assay type: functional, Salmonella enterica subsp. enterica serovar Virchow; details: NCTC 5742, 18 h; outline: as §1

MIC (Staphylococcus aureus [1]): 1 µg/mL (≈ 2.21 µM) | MIC (Staphylococcus aureus [2]): 1 µg/mL (≈ 2.21 µM) | MIC (Staphylococcus aureus [3]): 1 µg/mL (≈ 2.21 µM) | MIC (Staphylococcus aureus [4]): 1 µg/mL (≈ 2.21 µM) | MIC (Staphylococcus aureus [5]): 1 µg/mL (≈ 2.21 µM) | MIC (Staphylococcus aureus [6]): 1 µg/mL (≈ 2.21 µM) | MIC (Staphylococcus aureus [7]): 1 µg/mL (≈ 2.21 µM) | MIC (Staphylococcus aureus [8]): 1 µg/mL (≈ 2.21 µM) | MIC [9]: 1 µg/mL (≈ 2.21 µM) | MIC [10]: 1 µg/mL (≈ 2.21 µM) | MIC [11]: 1 µg/mL (≈ 2.21 µM) | MIC [13]: 4 µg/mL (≈ 8.86 µM) | MIC (Streptococcus agalactiae): 128 µg/mL (≈ 283 µM) | MIC (Streptococcus pneumoniae [14]): 32 µg/mL (≈ 70.8 µM) | MIC (Streptococcus pneumoniae [15]): 32 µg/mL (≈ 70.8 µM) | MIC (Streptococcus pyogenes): 32 µg/mL (≈ 70.8 µM) | MIC (Streptococcus viridans): 128 µg/mL (≈ 283 µM) | MIC [16]: 2 to 8 µg/mL (≈ 4.43 to 17.7 µM) | MIC [17]: 2 to 8 µg/mL (≈ 4.43 to 17.7 µM) | MIC [18]: 2 to 8 µg/mL (≈ 4.43 to 17.7 µM) | MIC (Salmonella enteritidis): 2 to 8 µg/mL (≈ 4.43 to 17.7 µM) | MIC [19]: 2 to 8 µg/mL (≈ 4.43 to 17.7 µM) | MIC [20]: 2 to 8 µg/mL (≈ 4.43 to 17.7 µM) | MIC [21]: 2 to 8 µg/mL (≈ 4.43 to 17.7 µM) | MIC [22]: 2 to 8 µg/mL (≈ 4.43 to 17.7 µM) | MIC [23]: 2 to 8 µg/mL (≈ 4.43 to 17.7 µM) | MIC (Salmonella typhimurium): 2 to 8 µg/mL (≈ 4.43 to 17.7 µM) | MIC [24]: 2 to 8 µg/mL (≈ 4.43 to 17.7 µM)
SMILES: OC[C@H]1O[C@H](Oc2cc(Cl)ccc2Oc2ccc(Cl)cc2Cl)[C@H](O)[C@@H](O)[C@@H]1O
MIC [12]: 1 µg/mL (≈ 2.21 µM)
